Experimental findings from ChEMBL document CHEMBL1152715, “13-Methyl-substituted des-C,D analogs of (20S)-1alpha,25-dihydroxy-2-methylene-19-norvitamin D3 (2MD): synthesis and biological evaluation” (Bioorg Med Chem, 2009) are described below.

The target in experiment [1] is T1, Vitamin D3 receptor (Rattus norvegicus, UniProt P13053).
T1 sequence (P13053 whole entry): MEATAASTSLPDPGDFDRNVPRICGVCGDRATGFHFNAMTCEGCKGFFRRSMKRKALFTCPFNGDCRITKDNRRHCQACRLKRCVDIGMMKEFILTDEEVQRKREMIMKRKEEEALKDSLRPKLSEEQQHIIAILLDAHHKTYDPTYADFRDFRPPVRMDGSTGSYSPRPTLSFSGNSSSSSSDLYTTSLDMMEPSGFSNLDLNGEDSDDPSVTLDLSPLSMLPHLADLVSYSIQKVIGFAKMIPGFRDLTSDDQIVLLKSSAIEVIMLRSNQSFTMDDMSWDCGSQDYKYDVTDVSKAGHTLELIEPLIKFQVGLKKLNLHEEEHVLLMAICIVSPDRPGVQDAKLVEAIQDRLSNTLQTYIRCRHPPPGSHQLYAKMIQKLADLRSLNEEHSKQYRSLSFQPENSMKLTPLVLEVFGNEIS
Description: Displacement of [3H]1-alpha,25-(OH)2D3 from rat recombinant full length VDR. The gist of the method: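 It was incubated overnight on ice with 1 nM (final) [3H]1α,25-(OH)2D3 plus unlabeled competitor, ethanol <10%. Bound ligand was collected on hydroxylapatite, washed and scintillation counted. […] Runs were in duplicate.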
For orientation: In a radioligand displacement assay an active substance lowers the binding of a labelled ligand.

Experiment [2] has as its system HL-60. Description: Induction of cell differentiation of human HL60 cells to monocytes by NBT reduction assay. The class given is functional, cell-based.
Experiment [3] has as its target T1, Vitamin D3 receptor. Description: Activity at VDR in rat ROS 17/2.8 cells assessed as transcriptional activation of 24-hydroxylase gene promoter after 16 hrs by luciferase reporter gene assay. Type of experiment: cell-based. The gist of the method:
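ROS 17/2.8 rat osteosarcoma cells stably transfected with a 24-hydroxylase promoter–luciferase reporter were dosed over a concentration range and harvested 16 h later. Luciferase was read on a luminometer.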
(A reporter such as luciferase makes a cellular process visible.)

For experiment [4], the system named is Rattus norvegicus. Kind of experiment: Effect on bone calcium mobilization in vitamin D-deficient weanling rat assessed as increase in serum calcium level at 1.9 ug/kg, ip administered as 7 consecutive daily doses measured 24 hrs after last dose relative to untreated control. Type of experiment: functional. The gist of the method:
(§1)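 Weanling male rats were fed a 0.47% Ca diet for 1 week, then a 0.02% Ca diet for 3 weeks. In the final week they received daily intraperitoneal doses for 7 days in 0.1 mL propylene glycol/ethanol (95:5); controls got vehicle. There were 5–6 rats per group. Serum Ca and the intestinal serosal/mucosal Ca ratio were compared with vehicle.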

Experiment [5] concerns Rattus norvegicus. Description: Effect on bone calcium mobilization in vitamin D-deficient weanling rat assessed as increase in serum calcium level at 5.7 ug/kg, ip administered as 7 consecutive daily doses measured 24 hrs after last dose relative to untreated control. Type of experiment: functional. The procedure, abridged: as §1
The subject of experiment [6] is Rattus norvegicus. Description: Effect on bone calcium mobilization in vitamin D-deficient weanling rat assessed as increase in serum calcium level at 22.8 ug/kg, ip administered as 7 consecutive daily doses measured 24 hrs after last dose relative to untreated control. Type of experiment: functional. The gist of the method:
as §1

Experiment [7] concerns HL-60. Kind of experiment: Ratio of EC50 of drug to EC50 of 1-alpha,25-(OH)2D3 for induction of cell differentiation of human HL60 cells to monocytes by NBT reduction assay.
The subject of experiment [8] is Rattus norvegicus. Kind of experiment: Effect on bone calcium mobilization in vitamin D-deficient weanling rat assessed as increase in serum calcium level at 5.5 ug/kg, ip administered as 7 consecutive daily doses measured 24 hrs after last dose relative to untreated control. The class given is functional. The procedure, abridged: as §1
For experiment [9], the system named is Rattus norvegicus. Description: Effect on bone calcium mobilization in vitamin D-deficient weanling rat assessed as increase in serum calcium level at 55 ug/kg, ip administered as 7 consecutive daily doses measured 24 hrs after last dose relative to untreated control. Type of experiment: functional. The procedure, abridged:
as §1

Experiment [10] deals with Rattus norvegicus. Description: Effect on bone calcium mobilization in vitamin D-deficient weanling rat assessed as increase in serum calcium level at 165 ug/kg, ip administered as 7 consecutive daily doses measured 24 hrs after last dose relative to untreated control. The class given is functional. The gist of the method:
as §1

Experiment [11] relates to Rattus norvegicus. Kind of experiment: Effect on calcium transport in vitamin D-deficient weanling rat intestine assessed as increase in ratio of serosal to mucosal calcium level at 5.5 ug/kg, ip administered as 7 consecutive daily doses measured 24 hrs after last dose. The class given is functional. The gist of the method: as §1
Experiment [12] has as its system Rattus norvegicus. Description: Effect on calcium transport in vitamin D-deficient weanling rat intestine assessed as increase in ratio of serosal to mucosal calcium level at 55 ug/kg, ip administered as 7 consecutive daily doses measured 24 hrs after last dose. Type of experiment: functional. The procedure, abridged: as §1
Experiment [13] relates to Rattus norvegicus. Kind of experiment: Effect on calcium transport in vitamin D-deficient weanling rat intestine assessed as increase in ratio of serosal to mucosal calcium level at 165 ug/kg, ip administered as 7 consecutive daily doses measured 24 hrs after last dose. The class given is functional. The gist of the method: as §1

As a reminder, the Ki is a dissociation constant, usually derived from enzyme kinetics or from competition with a known ligand. As usually defined, the EC50 is the concentration needed to bring the measured effect to its halfway point. With `C=C1[C@H](O)CC(=C/C=C/CCC[C@@H](C)CCCC(C)(C)O)C[C@H]1O`, the inhibition constant (Ki) at Vitamin D3 receptor [1] was 50 nM. The figures for the concentration for a half-maximal effect (EC50) in the experiment on HL-60 [2] and at Vitamin D3 receptor [3] were 300 nM and 50 nM, respectively. Moreover, the “fold change (FC)” value was -0.2 in the experiment on Rattus norvegicus [4], 0.1 in the experiment with Rattus norvegicus [5] and 0.2 in the experiment with Rattus norvegicus [6]. In addition, the “Ratio EC50” value in the experiment on HL-60 [7] was 100.

Consider `C=C1[C@H](O)CC(=C/C=C/C/C(C)=C/[C@@H](C)CCCC(C)(C)O)C[C@H]1O`, for which the Ki at Vitamin D3 receptor [1] is 60 nM. Also, the concentration for a half-maximal effect (EC50) was greater than 1000 nM in the experiment with HL-60 [2] and greater than 100 nM at Vitamin D3 receptor [3]. Also, the “Ratio EC50” value in the experiment with HL-60 [7] is on record as greater than 333.

On to `C=C1[C@H](O)CC(=C/C=C\C/C(C)=C/[C@@H](C)CCCC(C)(C)O)C[C@H]1O`, for which the Ki at Vitamin D3 receptor [1] is greater than 1000 nM. Also, the EC50 with HL-60 [2] was greater than 1000 nM; on Vitamin D3 receptor [3], greater than 100 nM. Moreover, the “Ratio EC50” value in the experiment with HL-60 [7] is greater than 333.

Turning to `C=C1[C@H](O)CC(=C/C=C/C[C@H](C)C[C@@H](C)CCCC(C)(C)O)C[C@H]1O`, the Ki at Vitamin D3 receptor [1] turned out to be 30 nM. Further, the concentration for a half-maximal effect (EC50) in the experiment with HL-60 [2] came to 6 nM; at Vitamin D3 receptor [3], 3 nM. Moreover, the “Ratio EC50” value with HL-60 [7] is on record as 2.

`C=C1[C@H](O)CC(=C/C=C/C[C@@H](C)C[C@@H](C)CCCC(C)(C)O)C[C@H]1O`: the Ki at Vitamin D3 receptor [1] was 10 nM. Moreover, the EC50 with HL-60 [2] was 300 nM; at Vitamin D3 receptor [3], 90 nM. The values for the fold change (FC) in the experiment with Rattus norvegicus [8], in the experiment on Rattus norvegicus [9] and in the experiment on Rattus norvegicus [10] were -0.2, -0.2 and -0.1, respectively. The values for the Ratio with Rattus norvegicus [11], in the experiment on Rattus norvegicus [12] and in the experiment on Rattus norvegicus [13] were 0.4, -0.5 and -0.9, respectively. The “Ratio EC50” value with HL-60 [7] is 100.
